≈ marks a conversion by molar mass, not a printed value. Where a SMILES comes first, the peptide text is derived from it. Bridges are numbered along the chain shown (N, C = ends). [ ]: non-standard residue; d: D form. Dab = NCC[C@H](N)C(=O)O

What all share (assay type): functional
The subject of assay [1] is Staphylococcus aureus. The assay is described as follows: Antibacterial activity against Staphylococcus aureus ATCC 29213 after 16 to 18 hrs by CLSI method. The method in brief: (§1)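 Broth microdilution MIC per CLSI. A single colony from Mueller-Hinton agar is grown overnight in cation-supplemented Mueller-Hinton broth (37 °C, shaking, 18–24 h). Incubation is 37 °C for 16–18 h. MIC is the lowest concentration with no visible growth. Three independent runs, each in duplicate.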

Assay [2] relates to Escherichia coli. As to the kind of experiment: Antibacterial activity against Escherichia coli ATCC 25922 after 16 to 18 hrs by CLSI method. The gist of the method:
as §1

Assay [3] deals with Klebsiella pneumoniae. The assay is described as follows: Antibacterial activity against Klebsiella pneumoniae ATCC BAA-1705 after 16 to 18 hrs by CLSI method. The method in brief: as §1
The test system of assay [4] is Acinetobacter baumannii. As to the kind of experiment: Antibacterial activity against Acinetobacter baumannii BAA-1605 after 16 to 18 hrs by CLSI method. The gist of the method: as §1
Assay [5] has as its system Pseudomonas aeruginosa. As to the kind of experiment: Antibacterial activity against Pseudomonas aeruginosa ATCC 27853 after 16 to 18 hrs by CLSI method. The method in brief:
as §1

Assay [6] has as its system Mycolicibacterium fortuitum. The assay is described as follows: Antimycobacterial activity against Mycobacterium fortuitum by pesto blue-dye based broth microdilution assay.
Assay [7] deals with Mycobacteroides chelonae. The assay is described as follows: Antimycobacterial activity against Mycobacterium chelonae by pesto blue-dye based broth microdilution assay. For orientation: In broth dilution the organism is exposed to a series of concentrations in liquid medium.
The test system of assay [8] is Mycobacteroides abscessus. The assay is described as follows: Antimycobacterial activity against Mycobacterium abscessus by pesto blue-dye based broth microdilution assay.
Assay [9] concerns Mycobacterium tuberculosis. As to the kind of experiment: Antimycobacterial activity against Mycobacterium tuberculosis H37Rv ATCC 27294 after 7 days by pesto blue-dye based broth microdilution assay. Particulars: H37Rv ATCC 27294, 168 h. The method in brief: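 Broth microdilution in Middlebrook 7H9 with 10% ADC-Tween-80 (0.2% glycerol, 0.05% Tween-80). Compound is added from 10 mg/mL DMSO stocks as two-fold dilutions, 64–0.5 mg/L. Plates are incubated 7 days at 37 °C and read with PrestoBlue resazurin dye. MIC is the lowest concentration inhibiting visible growth, three replicates in duplicate.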

A word on the MIC: it is the least concentration at which growth counts as inhibited. Low readings indicate inhibition by little substance, high ones a need for much substance. Turning to `Cc1cc(-n2cc(COc3cccc(-n4c(C)nc5ccccc5c4=O)c3)nn2)cc(C)c1C`, the MIC in assay [1], in assay [2], in assay [3], in [4], in [5] and in assay [6] was more than 64 µg/mL each time. Besides, the MIC in assay [7], in assay [8] and in assay [9] was more than 64 µg/mL in each case.
Turning to `Cc1nc2ccccc2c(=O)n1-c1cccc(OCc2cn(-c3cccc(C(=O)O)c3)nn2)c1`, the MIC in [1], in assay [2], in assay [3], in assay [4], in assay [5] and in [6] was more than 64 µg/mL throughout. Besides, the MIC in assay [7], in [8] and in assay [9] was more than 64 µg/mL each time.
As for `Cc1ccc(C)c(OCc2cn(-c3cccc(-n4c(C)nc5ccccc5c4=O)c3)nn2)c1`, the MIC in assay [1], in assay [2], in [3], in assay [4], in assay [5] and in assay [6] was more than 64 µg/mL each time. Moreover, the MIC in assay [7], in assay [8] and in assay [9] was more than 64 µg/mL in each case.
Regarding `Cc1nc2ccccc2c(=O)n1-c1cccc(OCc2cn(-c3ccc(C(=O)O)cc3)nn2)c1`, the MIC in assay [1], in assay [2], in assay [3], in [4], in assay [5] and in assay [6] was more than 64 µg/mL in each case. In addition, the MIC in assay [7], in assay [8] and in assay [9] was more than 64 µg/mL in each case.
On to `COc1cc(-n2cc(COc3cccc(-n4c(C)nc5ccccc5c4=O)c3)nn2)cc(OC)c1OC`, for which the MIC in assay [1], in assay [2], in [3], in assay [4], in [5] and in assay [6] was more than 64 µg/mL each time. The MIC in [7], in assay [8] and in assay [9] was more than 64 µg/mL in each case.
Consider `N#Cc1ccc(/C=C/c2nc3ccccc3c(=O)n2-c2cccc(OCc3cn(-c4ccc(C(F)(F)F)cc4)nn3)c2)cc1`, for which the MIC is 4 µg/mL (≈ 6.77 µM) in [1]; more than 64 µg/mL in assay [2]; more than 64 µg/mL in [3]; more than 64 µg/mL in assay [4]; more than 64 µg/mL in assay [5]; more than 64 µg/mL in assay [6]. Moreover, the MIC in [7], in assay [8] and in [9] was more than 64 µg/mL throughout.
`N#Cc1ccc(/C=C/c2nc3ccccc3c(=O)n2-c2cccc(-n3cc(-c4ccccc4)nn3)c2)cc1`: the MIC in [1], in assay [2], in [3], in [4], in assay [5] and in assay [6] was more than 64 µg/mL in each case. In addition, the MIC in assay [7], in assay [8] and in assay [9] was more than 64 µg/mL throughout.
For `N#Cc1ccc(/C=C/c2nc3ccccc3c(=O)n2-c2cccc(OCc3cn(Cc4cccc(Br)c4)nn3)c2)cc1`, the MIC was 0.5 µg/mL (≈ 0.812 µM) in assay [1]; more than 64 µg/mL in assay [2]; more than 64 µg/mL in assay [3]; more than 64 µg/mL in assay [4]; more than 64 µg/mL in [5]; more than 64 µg/mL in [6]. Moreover, the MIC in [7], in assay [8] and in assay [9] was more than 64 µg/mL in each case.
Take `COc1ccc(-n2cc(COc3cccc(-n4c(C)nc5ccccc5c4=O)c3)nn2)cc1`: the MIC in assay [1], in [2], in assay [3], in assay [4], in assay [5] and in [6] was more than 64 µg/mL each time. In addition, the MIC in assay [7], in [8] and in assay [9] was more than 64 µg/mL throughout.
For `CC(C)C[C@@H]1NC(=O)[C@@H](Cc2ccccc2)NC(=O)[C@H](CCN)NC(=O)[C@@H](NC(=O)[C@H](CCN)NC(=O)[C@@H](N)[C@@H](C)O)CCNC(=O)[C@H]([C@@H](C)O)NC(=O)[C@H](CCN)NC(=O)[C@H](CCN)NC1=O` [POLYMYXIN B NONAPEPTIDE] (H-T[Dab][Dab][Dab][dF]L[Dab][Dab]T; lactam 3-C), the minimal inhibitory concentration (MIC) in [2] and in [4] was more than 128 µg/mL each time.
On to `Cc1ccc(-n2cc(COc3cccc(-n4c(C)nc5ccccc5c4=O)c3)nn2)cc1[N+](=O)[O-]`, for which the MIC in [1], in assay [2], in assay [3], in assay [4], in assay [5] and in assay [6] was more than 64 µg/mL throughout. The MIC in assay [7], in assay [8] and in [9] was more than 64 µg/mL each time.
`Cc1cccc2c(=O)n(-c3cccc(OCc4cn(-c5cccc(Cl)c5)nn4)c3)c(/C=C/c3ccc(C#N)cc3)nc12`: the MIC in assay [1], in assay [2], in assay [3], in [4], in assay [5] and in [6] was more than 64 µg/mL in each case. Further, the MIC in assay [7], in assay [8] and in [9] was more than 64 µg/mL throughout.
Turning to `Cc1nc2ccccc2c(=O)n1-c1cccc(OCc2cn(-c3ccc(Cl)cc3)nn2)c1`, the MIC in [1], in assay [2], in [3], in assay [4], in assay [5] and in [6] was more than 64 µg/mL in each case. For the same compound, the MIC in [7], in [8] and in assay [9] was more than 64 µg/mL each time.
For the compound `O=c1c2ccccc2nc(/C=C/c2ccc(Cl)cc2)n1-c1cccc(-n2cc(-c3ccccc3)nn2)c1`, the MIC in assay [1], in assay [2], in assay [3], in assay [4], in [5] and in assay [6] was more than 64 µg/mL in each case. Further, the MIC in assay [7], in assay [8] and in [9] was more than 64 µg/mL each time.
On to `Cc1cccc(-n2cc(COc3cccc(-n4c(C)nc5ccccc5c4=O)c3)nn2)c1`, for which the MIC in assay [1], in assay [2], in assay [3], in assay [4], in assay [5] and in assay [6] was more than 64 µg/mL in each case. Moreover, the MIC in assay [7], in [8] and in assay [9] was more than 64 µg/mL each time.
As to `CCC(C)(C)c1ccc(OCc2cn(-c3cccc(-n4c(C)nc5ccccc5c4=O)c3)nn2)cc1`, the MIC in assay [1], in assay [2], in assay [3], in assay [4], in assay [5] and in [6] was more than 64 µg/mL each time. In addition, the MIC in assay [7], in assay [8] and in assay [9] was more than 64 µg/mL each time.
As for `N#Cc1ccc(/C=C/c2nc3ccccc3c(=O)n2-c2cccc(OCc3cn(Cc4ccc(Br)cc4)nn3)c2)cc1`, the MIC was 16 µg/mL (≈ 26 µM) in assay [1]; more than 64 µg/mL in [2]; more than 64 µg/mL in [3]; more than 64 µg/mL in [4]; more than 64 µg/mL in [5]; more than 64 µg/mL in assay [6]. The minimal inhibitory concentration (MIC) in [7], in assay [8] and in [9] was more than 64 µg/mL throughout.
For `Cc1cc([N+](=O)[O-])ccc1-n1cc(COc2cccc(-n3c(C)nc4ccccc4c3=O)c2)nn1`, the MIC in assay [1], in assay [2], in assay [3], in [4], in assay [5] and in assay [6] was more than 64 µg/mL each time. The MIC was more than 64 µg/mL in [7], more than 64 µg/mL in [8] and 32 µg/mL (≈ 68.3 µM) in assay [9].
As for `N#Cc1ccc(/C=C/c2nc3ccccc3c(=O)n2-c2cccc(OCc3cn(-c4cccc(F)c4)nn3)c2)cc1`, the MIC in assay [1] was 0.5 µg/mL (≈ 0.925 µM); in assay [2] it was more than 64 µg/mL; in [3] it was more than 64 µg/mL; in [4], more than 64 µg/mL; in assay [5] it was more than 64 µg/mL; in assay [6] it was more than 64 µg/mL. Also, the MIC in [7], in assay [8] and in [9] was more than 64 µg/mL in each case.
On to `N#Cc1ccc(/C=C/c2nc3ccccc3c(=O)n2-c2ccc(OCc3cn(Cc4ccc(Br)cc4)nn3)cc2)cc1`, for which the MIC in assay [1], in [2], in assay [3], in [4], in assay [5] and in assay [6] was more than 64 µg/mL in each case. Also, the MIC in assay [7], in [8] and in assay [9] was more than 64 µg/mL each time.
`CCC(C)(C)c1ccc(OCc2cn(-c3cccc(-n4c(/C=C/c5ccc(C#N)cc5)nc5ccccc5c4=O)c3)nn2)cc1`: the MIC in assay [1], in assay [2], in assay [3], in assay [4], in assay [5] and in [6] was more than 64 µg/mL throughout. In addition, the MIC in [7] and in assay [8] was more than 64 µg/mL in each case.
In [9], `NNC(=O)c1ccncc1` [ISONIAZID] came in with an MIC of 0.03 µg/mL (≈ 0.219 µM).

The values above are taken from ChEMBL document CHEMBL4261585, “Synthesis of 1,2,3-triazole linked 4(3H)-Quinazolinones as potent antibacterial agents against multidrug-resistant Staphylococcus aureus” (Eur J Med Chem, 2018).
